Active and inactive are the calls of the source. No cut-off for these calls is given here.
Columns and labels:
[1] = biological target: T1, Protein-glutamine gamma-glutamyltransferase (Homo sapiens) (UniProt P21980); assay: Induction of TG2 degradation in human SK-OV-3 cells assessed as reduction in TG2 level at 0.1 to 10 uM measured after 24 hrs by Western blot analysis; type: cell-based; conditions: dose 0.1-10 µM
T1 sequence (whole entry): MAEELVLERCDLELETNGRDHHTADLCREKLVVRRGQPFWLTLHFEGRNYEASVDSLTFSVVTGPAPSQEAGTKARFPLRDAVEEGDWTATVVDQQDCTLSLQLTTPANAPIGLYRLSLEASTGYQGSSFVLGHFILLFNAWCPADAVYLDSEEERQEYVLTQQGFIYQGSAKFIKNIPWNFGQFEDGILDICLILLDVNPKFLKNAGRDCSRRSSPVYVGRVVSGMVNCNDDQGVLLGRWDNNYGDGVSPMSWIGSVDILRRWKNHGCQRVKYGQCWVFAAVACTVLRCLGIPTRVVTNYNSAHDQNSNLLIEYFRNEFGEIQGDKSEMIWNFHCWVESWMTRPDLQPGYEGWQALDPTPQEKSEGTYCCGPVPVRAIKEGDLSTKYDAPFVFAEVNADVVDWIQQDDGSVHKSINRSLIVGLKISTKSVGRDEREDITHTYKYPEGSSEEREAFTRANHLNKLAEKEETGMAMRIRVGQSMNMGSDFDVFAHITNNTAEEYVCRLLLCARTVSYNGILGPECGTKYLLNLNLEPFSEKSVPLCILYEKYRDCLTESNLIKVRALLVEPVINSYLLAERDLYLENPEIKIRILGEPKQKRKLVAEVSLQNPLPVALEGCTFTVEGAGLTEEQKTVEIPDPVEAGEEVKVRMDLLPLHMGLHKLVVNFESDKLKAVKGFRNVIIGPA

OVCAR-5 [2] = assay: Inhibition of cell migration in human OVCAR-5 cells at 10 uM incubated for 18 hrs by crystal violet staining based wound healing assay; type: functional
[3] = biological target: T1, Protein-glutamine gamma-glutamyltransferase (Homo sapiens); assay: Potency index, ratio of MT4 KD to test compound KD for binding affinity to TG2 (unknown origin) assessed as dissociation constant at 30 degree C by isothermal titration calorimetry
[4] = biological target: T1, Protein-glutamine gamma-glutamyltransferase (Homo sapiens); assay: Induction of TG2 degradation in human SK-OV-3 cells assessed as reduction in TG2 level measured after 2 to 12 hrs by Western blot analysis; type: cell-based; conditions: dose 0.1-30 µM, time 2-12 hrs
Summary of the method: (§1)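 SKOV3 cells treated with 0.1, 0.3, 1, 3, 10 or 30 μM for 0, 2, 6, 12 and 24 h. TG2 measured by western blot of RIPA lysates with GAPDH reprobe after stripping, followed by densitometry. n = 3 experimental replicates.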

[5] = biological target: T1, Protein-glutamine gamma-glutamyltransferase (Homo sapiens); assay: Induction of TG2 degradation in human OVCAR-5 cells assessed as reduction in TG2 level at 10 uM incubated for 6 hrs in presence of VHL-L by Western blot analysis; type: cell-based
Summary of the method: (§2)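 OVCAR5 or SKOV3 cells treated for 6 h with compound at 10 μM plus 10 μM VHL ligand as competitor. TG2 measured by western blot with densitometry against control. n = 3.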

OVCAR-5 [6] = assay: Cytotoxicity against human OVCAR-5 cells assessed as cell death at 0.1 to 30 uM treated every 6 to 8 hrs for 5 days; type: functional, cell-based; conditions: dose 0.1-30 µM, time 5.0 day
Summary of the method: (§3)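 OVCAR5 and SKOV3 cells in 96-well plates given compound at 0.1, 0.3, 1, 3, 10 or 30 μM, redosed every 6–8 h over 5 days. Viable cells measured by CCK-8 absorbance at […]. n = 3.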

[7] = biological target: T1, Protein-glutamine gamma-glutamyltransferase (Homo sapiens); assay: Induction of TG2 degradation in human OVCAR-5 cells assessed as reduction in TG2 level measured within 6 hrs by Western blot analysis; type: cell-based; conditions: dose 0.1-10 µM
[8] = biological target: T1, Protein-glutamine gamma-glutamyltransferase (Homo sapiens); assay: Induction of TG2 degradation in human SK-OV-3 cells assessed as reduction of TG2 level at 10 uM incubated for 6 hrs followed by MG132 addition and measured after 8 hrs by Western blot analysis; type: cell-based; conditions: time 14.0 hrs
Summary of the method: (§4)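 Proteasome dependence checked in OVCAR5 or SKOV3 cells: compound at 10 μM for 6 h, with MG132 at 20 μM for 8 h. TG2 measured by western blot, and band intensity expressed relative to DMSO control. n = 3.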

[9] = biological target: T1, Protein-glutamine gamma-glutamyltransferase (Homo sapiens); assay: Induction of TG2 degradation in human SK-OV-3 cells assessed as reduction in TG2 level at 10 uM incubated for 6 hrs in presence of VHL-L by Western blot analysis; type: cell-based; summary of the method: as §2
[10] = biological target: T1, Protein-glutamine gamma-glutamyltransferase (Homo sapiens); assay: Induction of TG2 degradation in human OVCAR-5 cells assessed as reduction of TG2 level treated every 6 to 8 hrs for 24 hrs by Western blot analysis; type: cell-based; conditions: dose 1-10 µM
Summary of the method: (§5)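 OVCAR5 or SKOV3 cells given compound at 1 or 10 μM, redosed every 6–8 h over 24 h. TG2 measured at 24 h by western blot of RIPA lysates.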

SK-OV-3 [11] = assay: Inhibition of cell adhesion to fibronectin in human SK-OV-3 cells at 10 uM incubated for 6 hrs by CCK-8 assay; type: functional, cell-based
Summary of the method: (§6)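 Wells coated for 1 h with 10 μg/mL fibronectin in PBS. After PBS wash, attached cells counted by CCK-8 absorbance at […]. n = 3.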

[12] = biological target: T1, Protein-glutamine gamma-glutamyltransferase (Homo sapiens); assay: Induction of TG2 degradation in human SK-OV-3 cells assessed as reduction of TG2 level at 1 to 10 uM measured after 12 hrs by Western blot analysis; type: cell-based; conditions: dose 1-10 µM, time 24.0 hrs, in the assay text read “24 hrs” for “12 hrs”; summary of the method: as §1
[13] = biological target: T1, Protein-glutamine gamma-glutamyltransferase (Homo sapiens); assay: Induction of TG2 degradation in human SK-OV-3 cells assessed as reduction of TG2 level treated every 6 to 8 hrs for 24 hrs by Western blot analysis; type: cell-based; conditions: dose 1-10 µM; summary of the method: as §5
OVCAR-5 [14] = assay: Inhibition of cell adhesion to fibronectin in human OVCAR-5 cells at 10 uM incubated for 6 hrs by CCK-8 assay; type: functional, cell-based; summary of the method: as §6
SK-OV-3 [15] = assay: Cytotoxicity against human SK-OV-3 cells assessed as cell death at 0.1 to 30 uM treated every 6 to 8 hrs for 5 days by CCK-8 assay; type: functional, cell-based; conditions: dose 0.1-30 µM, time 5.0 day; summary of the method: as §3
OVCAR-5 [16] = assay: Inhibition of cell migration in human OVCAR-5 cells at 10 uM incubated for 18 hrs by crystal violet staining based transwell migration assay; type: functional
Summary of the method: (§7)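 Transwell migration through 8 μm pores: 15,000 OVCAR5 or SKOV3 cells in serum-free medium with compound or control in upper chamber, 10% serum below. After 18 h, migrated cells fixed in 4% PFA, stained with crystal violet and counted at 40×. n = 3.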

[17] = biological target: T1, Protein-glutamine gamma-glutamyltransferase (Homo sapiens); assay: Induction of TG2 degradation in human OVCAR-5 cells assessed as reduction of TG2 level at 1 to 10 uM measured after 24 hrs by Western blot analysis; conditions: dose 1-10 µM
SK-OV-3 [18] = assay: Inhibition of cell migration in human SK-OV-3 cells at 10 uM incubated for 18 hrs by crystal violet staining based wound healing assay; type: functional
[19] = biological target: T1, Protein-glutamine gamma-glutamyltransferase (Homo sapiens); assay: Induction of TG2 degradation in human OVCAR-5 cells assessed as reduction in TG2 level at 10 uM incubated for 6 hrs followed by MG132 addition and measured after 8 hrs by Western blot analysis; type: cell-based; conditions: time 14.0 hrs; summary of the method: as §4
[20] = biological target: T1, Protein-glutamine gamma-glutamyltransferase (Homo sapiens); assay: Induction of TG2 degradation in human OVCAR-5 cells assessed as reduction in TG2 level at 0.1 to 10 uM measured after 24 hrs by Western blot analysis; type: cell-based; conditions: dose 0.1-10 µM
Summary of the method: (§8)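 Cells on 6 cm dishes treated for 6 or 24 h; OVCAR5 at 0.1, 1 and 10 μM, SKOV3 at 1 and 10 μM; DMSO control. RIPA lysates quantified by Bradford, then western blot with anti-TG2 and GAPDH antibodies (1:1000, overnight 4 °C). Bands quantified by densitometry; n = 3.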

[21] = biological target: T1, Protein-glutamine gamma-glutamyltransferase (Homo sapiens); assay: Induction of TG2 degradation in human SK-OV-3 cells assessed as reduction in TG2 level measured within 6 hrs by Western blot analysis; type: cell-based; conditions: dose 0.1-10 µM
[22] = biological target: T1, Protein-glutamine gamma-glutamyltransferase (Homo sapiens); assay: Induction of TG2 degradation in human SK-OV-3 cells assessed as maximal degradation at 10 to 30 uM measured after 6 hrs by Western blot analysis; type: cell-based; conditions: dose 10-30 µM; summary of the method: as §1
[23] = biological target: T1, Protein-glutamine gamma-glutamyltransferase (Homo sapiens); assay: Induction of TG2 degradation in human SK-OV-3 cells assessed as reduction in TG2 level at 0.1 to 30 uM by Western blot analysis; type: cell-based; conditions: dose 0.1-30 µM, time 2-12 hrs, TDE = time-dependent effect; summary of the method: as §1
SK-OV-3 [24] = assay: Inhibition of cell migration in human SK-OV-3 cells at 10 uM incubated for 18 hrs by crystal violet staining based transwell migration assay; type: functional; summary of the method: as §7
[25] = biological target: T2, Protein-glutamine gamma-glutamyltransferase (Homo sapiens, UniProt P21980); assay: Binding affinity to TG2 (unknown origin) assessed as dissociation constant at 30 degree C by isothermal titration calorimetry
T2 sequence (P21980 whole entry): T1 sequence (whole entry)

[26] = biological target: T1, Protein-glutamine gamma-glutamyltransferase (Homo sapiens); assay: Induction of TG2 degradation in human OVCAR-5 cells assessed as reduction in TG2 level at 0.1 to 10 uM measured after 6 hrs by Western blot analysis; type: cell-based; conditions: dose 0.1-10 µM; summary of the method: as §8
[27] = biological target: T1, Protein-glutamine gamma-glutamyltransferase (Homo sapiens); assay: Induction of TG2 degradation in human SK-OV-3 cells assessed as reduction in TG2 level at 0.1 to 10 uM measured after 6 hrs by Western blot analysis; type: cell-based; conditions: dose 0.1-10 µM

Compound: Cc1cc(N(C)CCOCCOCCOCCOCCOCCC(=O)N[C@H](C(=O)N2C[C@H](O)C[C@H]2C(=O)NCc2ccc(-c3scnc3C)cc2)C(C)(C)C)nc(Nc2ccc(NC(=O)Cc3ccccc3)cc2)n1
- Activity [1]: inactive
- inhibition (OVCAR-5 [2]): Active
- Ratio [3]: 8.8
- Activity [4]: Dose-Dependent Effect
- Activity [5]: inactive
- Activity (OVCAR-5 [6]): inactive
- Activity [7]: Dose-Dependent Effect
- Activity [8]: inactive
- Activity [9]: inactive
- Activity [10]: Active
- inhibition (SK-OV-3 [11]): Active
- Activity [12]: inactive
- Activity [13]: Active
- inhibition (OVCAR-5 [14]): Active
- Activity (SK-OV-3 [15]): inactive
- inhibition (OVCAR-5 [16]): Active
- Activity [17]: inactive
- inhibition (SK-OV-3 [18]): Active
- Activity [19]: inactive
- Activity [20]: inactive
- Activity [21]: Dose-Dependent Effect
- Activity [22]: Active
- Activity [23]: Tde
- inhibition (SK-OV-3 [24]): Active

Compound: Cc1cc(N(C)CCOCCC(=O)N[C@H](C(=O)N2C[C@H](O)C[C@H]2C(=O)NCc2ccc(-c3scnc3C)cc2)C(C)(C)C)nc(Nc2ccc(NC(=O)Cc3ccccc3)cc2)n1
- Activity [1]: inactive
- inhibition (OVCAR-5 [2]): Active
- Ratio [3]: > 12.8
- Activity [4]: Dose-Dependent Effect
- Activity [5]: inactive
- Activity (OVCAR-5 [6]): inactive
- Activity [7]: Dose-Dependent Effect
- Activity [8]: inactive
- Activity [9]: inactive
- Activity [10]: Active
- inhibition (SK-OV-3 [11]): Active
- Activity [12]: inactive
- Activity [13]: Active
- inhibition (OVCAR-5 [14]): Active
- Activity (SK-OV-3 [15]): inactive
- Kd [25]: > 100 µM
- inhibition (OVCAR-5 [16]): Active
- Activity [17]: inactive
- inhibition (SK-OV-3 [18]): Active
- Activity [19]: inactive
- Activity [20]: inactive
- Activity [21]: Dose-Dependent Effect
- Activity [22]: Active
- Activity [23]: Tde
- inhibition (SK-OV-3 [24]): Active

Compound: Cc1cc(N(C)CCOCCOCCOCCOCCOCCC(=O)N[C@H](C(=O)N2C[C@@H](O)C[C@H]2C(=O)NCc2ccc(-c3scnc3C)cc2)C(C)(C)C)nc(Nc2ccc(NC(=O)Cc3ccccc3)cc2)n1
- inhibition (OVCAR-5 [2]): inactive
- Activity [26]: inactive
- inhibition (SK-OV-3 [11]): inactive
- inhibition (OVCAR-5 [14]): inactive
- inhibition (OVCAR-5 [16]): inactive
- Activity [27]: inactive
- inhibition (SK-OV-3 [18]): inactive
- inhibition (SK-OV-3 [24]): inactive

Compound: Cc1cc(N(C)CCOCCC(=O)N[C@H](C(=O)N2C[C@@H](O)C[C@H]2C(=O)NCc2ccc(-c3scnc3C)cc2)C(C)(C)C)nc(Nc2ccc(NC(=O)Cc3ccccc3)cc2)n1
- inhibition (OVCAR-5 [2]): inactive
- Activity [26]: inactive
- inhibition (SK-OV-3 [11]): inactive
- inhibition (OVCAR-5 [14]): inactive
- inhibition (OVCAR-5 [16]): inactive
- Activity [27]: inactive
- inhibition (SK-OV-3 [18]): inactive
- inhibition (SK-OV-3 [24]): inactive
